Results reported in ChEMBL document CHEMBL1142636 (2000).
Calls of active or inactive are those of the source.

Key:
SK-MEL-28 = experiment: Growth inhibition of human SK-MEL-28 cells; assay type: functional
Outline: (§1)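 Tested at the NCI in its human disease-oriented in vitro screen of 60 tumour cell lines, following the Monks et al. methods. Activity is expressed as GI50, given as log molar values.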

Hs-578T = experiment: Growth inhibition of human HS578T cells; assay type: functional
SF-295 = experiment: Growth inhibition of human SF295 cells; assay type: functional; outline: as §1
OVACR4 = experiment: (§2) Growth inhibition of human OVACR4 cells; assay type: functional
MDA-N = experiment: Growth inhibition of human MDA-N cells; assay type: functional
SNB-19 = experiment: Growth inhibition of human SNB19 cells; assay type: functional; outline: as §1
MOLT-4 = experiment: Growth inhibition of human MOLT4 cells; assay type: functional
HL-60(TB) = experiment: (§3) Growth inhibition of human HL60(TB) cells; assay type: functional
CAKI-1 = experiment: Growth inhibition of human CAKI1 cells; assay type: functional
UACC-257 = experiment: Growth inhibition of human UACC257 cells; assay type: functional; outline: as §1
DMS144 = experiment: (§4) Growth inhibition of human DMS144 cells; assay type: functional
HCT-15 = experiment: Growth inhibition of human HCT15 cells; assay type: functional
KM-20L2 = experiment: Growth inhibition of human KM20L2 cells; assay type: functional
ACHN = experiment: Growth inhibition of human ACHN cells; assay type: functional
NCI-H226 = experiment: Growth inhibition of human NCI-H226 cells; assay type: functional
PC-3 = experiment: Growth inhibition of human PC3 cells; assay type: functional
Malme-3M = experiment: Growth inhibition of human MALME-3M cells; assay type: functional
NCI-H322M = experiment: Growth inhibition of human NCI-H322M cells; assay type: functional
SK-MEL-2 = experiment: Growth inhibition of human SK-MEL-2 cells; assay type: functional; outline: as §1
NCI-H23 = experiment: Growth inhibition of human NCI-H23 cells; assay type: functional
A498 = experiment: Growth inhibition of human A498 cells; assay type: functional
NCI-H522 = experiment: Growth inhibition of human NCI-H522 cells; assay type: functional
MCF7 = experiment: Growth inhibition of human MCF7 cells; assay type: functional
OVACR3 = experiment: (§5) Growth inhibition of human […] cells; assay type: functional
SN12C = experiment: Growth inhibition of human SN12C cells; assay type: functional; outline: as §1
DLD-1 = experiment: Growth inhibition of human DLD1 cells; assay type: functional
XF498 = experiment: Growth inhibition of human XF498 cells; assay type: functional; outline: as §1
RPMI8266 = experiment: (§6) Growth inhibition of human RPMI8266 cells; assay type: functional
OVACR5 = experiment: (§7) Growth inhibition of human OVACR5 cells; assay type: functional
NCI-H460 = experiment: Growth inhibition of human NCI-H460 cells; assay type: functional
786-0 = experiment: Growth inhibition of human 786-0 cells; assay type: functional
DMS-273 = experiment: Growth inhibition of human DMS273 cells; assay type: functional
HOP-62 = experiment: Growth inhibition of human HOP62 cells; assay type: functional
SR = experiment: Growth inhibition of human SR cells; assay type: functional; outline: as §1
HCT-116 = experiment: Growth inhibition of human HCT116 cells; assay type: functional
OVACR8 = experiment: (§8) Growth inhibition of human OVACR8 cells; assay type: functional
T47D = experiment: Growth inhibition of human T47D cells; assay type: functional; outline: as §1
RXF 393 = experiment: Growth inhibition of human […] cells; assay type: functional
K562 = experiment: Growth inhibition of human K562 cells; assay type: functional
HCC 2998 = experiment: Growth inhibition of human HCC2998 cells; assay type: functional
UACC-62 = experiment: Growth inhibition of human UACC62 cells; assay type: functional; outline: as §1
CCRF-CEM = experiment: Growth inhibition of human CCRF-CEM cells; assay type: functional
HT-29 = experiment: Growth inhibition of human HT29 cells; assay type: functional
U-251 = experiment: Growth inhibition of human U251 cells; assay type: functional; outline: as §1
M19-MEL = experiment: Growth inhibition of human M19-MEL cells; assay type: functional
HOP-92 = experiment: Growth inhibition of human HOP92 cells; assay type: functional
COLO 205 = experiment: Growth inhibition of human COLO205 cells; assay type: functional
BT-549 = experiment: Growth inhibition of human BT549 cells; assay type: functional
SW-620 = experiment: Growth inhibition of human SW620 cells; assay type: functional; outline: as §1
MDA-MB-435 = experiment: Growth inhibition of human MDA-MB-435 cells; assay type: functional
SF-539 = experiment: Growth inhibition of human SF539 cells; assay type: functional; outline: as §1
NCI/ADR-RES = experiment: (§9) Growth inhibition of human MCF7/ADR-RES cells; assay type: functional
LXFL 529 = experiment: (§10) Growth inhibition of human LXFL529 cells; assay type: functional
EKVX = experiment: Growth inhibition of human EKVX cells; assay type: functional
LOX IMVI = experiment: Growth inhibition of human LOX IMVI cells; assay type: functional
TK-10 = experiment: Growth inhibition of human TK10 cells; assay type: functional; outline: as §1
A549 = experiment: Growth inhibition of human A549 cells; assay type: functional
MDA-MB-231 = experiment: Growth inhibition of human MDA-MB-231 cells; assay type: functional
IGROV-1 = experiment: Growth inhibition of human IGROV1 cells; assay type: functional
SK-OV-3 = experiment: Growth inhibition of human SK-OV-3 cells; assay type: functional; outline: as §1
M14 = experiment: Growth inhibition of human M14 cells; assay type: functional
SF-268 = experiment: Growth inhibition of human SF268 cells; assay type: functional; outline: as §1
KM12 = experiment: Growth inhibition of human KM12 cells; assay type: functional
SK-MEL-5 = experiment: Growth inhibition of human SK-MEL-5 cells; assay type: functional; outline: as §1
HOP-18 = experiment: Growth inhibition of human HOP18 cells; assay type: functional
SNB-75 = experiment: Growth inhibition of human SNB75 cells; assay type: functional; outline: as §1
UO-31 = experiment: Growth inhibition of human UO31 cells; assay type: functional; outline: as §1
DU-145 = experiment: Growth inhibition of human DU145 cells; assay type: functional
[1] = as §2; assay type: functional; details: read-out: pLC50 (the source's name) (converted)
[2] = as §3; assay type: functional, HL-60(TB); details: HL-60, read-out: pLC50 (the source's name) (converted)
[3] = as §4; assay type: functional
[4] = as §5; assay type: functional; details: read-out: pLC50 (the source's name) (converted)
[5] = as §6; assay type: functional; details: read-out: pLC50 (the source's name) (converted)
[6] = as §7; assay type: functional; details: read-out: pLC50 (the source's name) (converted)
[7] = as §8; assay type: functional; details: read-out: pLC50 (the source's name) (converted)
[8] = as §9; assay type: functional; details: NCI/ADR-RES, read-out: pLC50 (the source's name) (converted)
[9] = as §10; assay type: functional; details: LXFL 529
[10] = read-out: pLC50 (the source's name) (converted)

Cc1cc2c([nH]c3ccccc32)c2c1OC(C)(C)[C@H]1[C@H]3CC(C)(C)Oc4c(C)cc5c6ccccc6n(c5c43)[C@@H]21
inactive: Activity (SK-MEL-28) | Activity (Hs-578T) | Activity (SF-295) | Activity (OVACR4) | Activity (MDA-N) | Activity (SNB-19) | Activity (MOLT-4) | Activity (HL-60(TB)) | Activity (CAKI-1) | Activity (UACC-257) | Activity (DMS144) | Activity (HCT-15) | Activity (KM-20L2) | Activity (ACHN) | Activity (NCI-H226) | Activity (PC-3) | Activity (Malme-3M) | Activity (NCI-H322M) | Activity (SK-MEL-2) | Activity (NCI-H23) | Activity (A498) | Activity (NCI-H522) | Activity (MCF7) | Activity (OVACR3) | Activity (SN12C) | Activity (DLD-1) | Activity (XF498) | Activity (RPMI8266) | Activity (OVACR5) | Activity (NCI-H460) | Activity (786-0) | Activity (DMS-273) | Activity (HOP-62) | Activity (SR) | Activity (HCT-116) | Activity (OVACR8) | Activity (T47D) | Activity (RXF 393) | Activity (K562) | Activity (HCC 2998) | Activity (UACC-62) | Activity (CCRF-CEM) | Activity (HT-29) | Activity (U-251) | Activity (M19-MEL) | Activity (HOP-92) | Activity (COLO 205) | Activity (BT-549) | Activity (SW-620) | Activity (MDA-MB-435) | Activity (SF-539) | Activity (NCI/ADR-RES) | Activity (LXFL 529) | Activity (EKVX) | Activity (LOX IMVI) | Activity (TK-10) | Activity (A549) | Activity (MDA-MB-231) | Activity (IGROV-1) | Activity (SK-OV-3) | Activity (M14) | Activity (SF-268) | Activity (KM12) | Activity (SK-MEL-5) | Activity (HOP-18) | Activity (SNB-75) | Activity (UO-31) | Activity (DU-145)

Cc1cc2c3ccccc3n3c2c2c1O[C@@]1(C)CC[C@H]([C@@H]2C1)C3(C)C
> 25.1 µM: CC50 (SK-MEL-28; [10]) | CC50 (Hs-578T; [10]) | CC50 (SF-295; [10]) | CC50 [1] | CC50 (MDA-N; [10]) | CC50 (SNB-19; [10]) | LC50 (MOLT-4) | CC50 [2] | CC50 (CAKI-1; [10]) | CC50 (UACC-257; [10]) | LC50 [3] | CC50 (HCT-15; [10]) | CC50 (KM-20L2; [10]) | CC50 (ACHN; [10]) | LC50 (NCI-H226) | CC50 (PC-3; [10]) | CC50 (Malme-3M; [10]) | LC50 (NCI-H322M) | CC50 (SK-MEL-2; [10]) | LC50 (NCI-H23) | CC50 (A498; [10]) | CC50 (NCI-H522; [10]) | CC50 (MCF7; [10]) | CC50 [4] | CC50 (SN12C; [10]) | LC50 (DLD-1) | CC50 (XF498; [10]) | CC50 [5] | CC50 [6] | LC50 (NCI-H460) | CC50 (786-0; [10]) | LC50 (DMS-273) | LC50 (HOP-62) | LC50 (SR) | CC50 (HCT-116; [10]) | CC50 [7] | LC50 (T47D) | CC50 (RXF 393; [10]) | LC50 (K562) | LC50 (HCC 2998) | CC50 (UACC-62; [10]) | LC50 (CCRF-CEM) | LC50 (HT-29) | CC50 (U-251; [10]) | CC50 (M19-MEL; [10]) | CC50 (HOP-92; [10]) | LC50 (COLO 205) | LC50 (BT-549) | LC50 (SW-620) | LC50 (MDA-MB-435) | CC50 (SF-539; [10]) | CC50 [8] | LC50 [9] | CC50 (EKVX; [10]) | CC50 (LOX IMVI; [10]) | CC50 (TK-10; [10]) | LC50 (A549) | CC50 (MDA-MB-231; [10]) | CC50 (IGROV-1; [10]) | CC50 (SK-OV-3; [10]) | CC50 (M14; [10]) | LC50 (SF-268) | CC50 (KM12; [10]) | CC50 (SK-MEL-5; [10]) | CC50 (HOP-18; [10]) | CC50 (SNB-75; [10]) | CC50 (UO-31; [10]) | CC50 (DU-145; [10])
